Test results reported in ChEMBL document CHEMBL1135874, “Novel agents combining platelet activating factor (PAF) receptor antagonist with thromboxane synthase inhibitor (TxSI)” (Bioorg Med Chem Lett, 2002).

Key:
Thromboxane-A synthase = target: T1, Thromboxane-A synthase (Homo sapiens, UniProt P24557); assay: In vitro inhibition of thromboxane synthase (TXA2) in human platelet microsomes [reduced formation of TXB2 from prostaglandin H2(PGH2)]; assay type: functional, Microsome
T1 sequence (P24557 whole entry): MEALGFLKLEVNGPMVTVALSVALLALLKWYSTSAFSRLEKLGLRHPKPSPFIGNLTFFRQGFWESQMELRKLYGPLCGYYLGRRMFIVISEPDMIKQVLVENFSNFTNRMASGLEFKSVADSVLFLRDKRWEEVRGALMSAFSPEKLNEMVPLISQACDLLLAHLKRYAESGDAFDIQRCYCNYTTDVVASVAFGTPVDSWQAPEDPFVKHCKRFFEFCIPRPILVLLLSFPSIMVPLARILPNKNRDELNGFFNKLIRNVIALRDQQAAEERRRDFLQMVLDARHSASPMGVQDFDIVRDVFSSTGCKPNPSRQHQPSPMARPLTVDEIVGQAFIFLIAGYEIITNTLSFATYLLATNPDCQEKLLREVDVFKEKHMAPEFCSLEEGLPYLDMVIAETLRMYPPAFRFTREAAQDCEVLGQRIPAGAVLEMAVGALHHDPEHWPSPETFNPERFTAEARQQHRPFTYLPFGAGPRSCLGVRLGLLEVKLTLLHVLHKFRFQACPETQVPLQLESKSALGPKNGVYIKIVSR

[1] = Inhibition of Platelet activating factor (PAF)- induced platelet aggregation in rabbit platelet rich plasma (PRP); assay type: functional
[2] = target: Platelet-activating factor receptor (Mus musculus) (UniProt Q62035); assay: Antagonism of Platelet activating factor (PAF)in mice after Intravenous administration, assayed by PAF-induced death; assay type: functional, organism-based
Summary of the method: (§1)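 Mice dosed with test agent intravenously or orally, then injected with a lethal dose of PAF. Protection from PAF-induced death was scored. ED50 was taken as the dose that reduced mortality by 50%. Oral testing used the same method as intravenous testing.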

[3] = target: T2, Thromboxane-A synthase (Rattus norvegicus) (UniProt P49430); assay: Thromboxane synthase inhibitor (TxSI) activity assessed by ex vivo inhibition of serum TXB2 production in rat after Intravenous administration; assay type: functional, organism-based
T2 sequence (whole entry): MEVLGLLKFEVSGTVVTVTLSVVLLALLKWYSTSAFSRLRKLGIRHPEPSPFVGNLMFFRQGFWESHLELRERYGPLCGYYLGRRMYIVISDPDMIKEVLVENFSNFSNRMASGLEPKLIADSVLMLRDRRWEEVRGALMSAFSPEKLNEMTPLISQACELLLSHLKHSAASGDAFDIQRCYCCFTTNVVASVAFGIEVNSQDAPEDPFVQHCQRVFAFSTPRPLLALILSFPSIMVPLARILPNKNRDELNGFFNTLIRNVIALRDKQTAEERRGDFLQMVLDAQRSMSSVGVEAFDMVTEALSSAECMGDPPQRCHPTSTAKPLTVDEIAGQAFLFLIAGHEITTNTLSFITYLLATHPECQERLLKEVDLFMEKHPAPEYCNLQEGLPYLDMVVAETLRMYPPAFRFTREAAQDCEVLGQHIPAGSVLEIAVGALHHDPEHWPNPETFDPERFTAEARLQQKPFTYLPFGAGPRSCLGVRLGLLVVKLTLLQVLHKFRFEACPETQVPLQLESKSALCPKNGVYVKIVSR
Summary of the method: (§2)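 Rats dosed intravenously or orally. Blood was then taken, and serum TxB2 production was measured ex vivo. Values are reported as ED50 doses in mg/kg. Oral testing used the same method as intravenous testing.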

[4] = target: T2, Thromboxane-A synthase (Rattus norvegicus); assay: Thromboxane synthase inhibitor (TxSI) activity was assessed by ex vivo inhibition of serum TXB2 production in rat after oral administration; assay type: functional, organism-based; summary of the method: as §2
[5] = target: Platelet-activating factor receptor (Mus musculus) (UniProt Q62035); assay: Antagonism of Platelet activating factor (PAF) activity in mice after oral administration, assayed by PAF-induced death; assay type: functional, organism-based; summary of the method: as §1

Sequence of Platelet-activating factor receptor (Mus musculus) (Q62035 whole entry): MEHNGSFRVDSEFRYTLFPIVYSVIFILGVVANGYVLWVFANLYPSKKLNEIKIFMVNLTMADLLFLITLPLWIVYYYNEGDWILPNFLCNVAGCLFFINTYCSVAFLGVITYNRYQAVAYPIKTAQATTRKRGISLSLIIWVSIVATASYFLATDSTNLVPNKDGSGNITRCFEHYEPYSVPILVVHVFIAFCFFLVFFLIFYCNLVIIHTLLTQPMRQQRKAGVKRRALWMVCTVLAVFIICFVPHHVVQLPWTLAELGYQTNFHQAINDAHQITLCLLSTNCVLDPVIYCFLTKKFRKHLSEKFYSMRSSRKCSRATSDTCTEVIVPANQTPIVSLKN

SMILES	IC50 (Thromboxane-A synthase; read-out: IC50) [nM]	IC50 [1] [nM]	ED50 [2] [mg/kg]	ED50 [3] [mg/kg]	ED50 [4] [mg/kg]	ED50 [5] [mg/kg]	IC50 (Thromboxane-A synthase)
Cc1nnc2n1-c1sc3c(c1C(c1ccccc1Cl)=NC2C)CCNC3 (centres undefined)	> 1000	245	> 5	–	–	–	–
CCOC(=O)CCCCO/N=C(\c1ccccc1)c1cccnc1	1	–	–	0.01	> 0.1	–	–
Cc1nnc2n1-c1sc3c(c1C(c1ccccc1Cl)=NC2C)CCN(Cc1cccc(/C(=N\OCCCCC(=O)OCc2ccccc2)c2cccnc2)c1)C3 (centres undefined)	465	98	0.54	> 1	–	> 10	–
CCOC(=O)CCCCO/N=C(/c1cccnc1)c1cccc(CCCC(=O)N2CCc3c(sc4c3C(c3ccccc3Cl)=NC(C)c3nnc(C)n3-4)C2)c1 (centres undefined)	41	39	1.05	> 1	–	> 10	–
CCOC(=O)CCCCO/N=C(\c1ccc(C(=O)N2CCc3c(sc4c3C(c3ccccc3Cl)=NC(C)c3nnc(C)n3-4)C2)cc1)c1cccnc1 (centres undefined)	–	100	0.2	> 1	–	0.5	–
O=C(O)CCCC/C=C(/c1ccccc1)c1cccnc1	–	–	–	0.01	0.05	–	–
CCOC(=O)CCCCO/N=C(\c1ccc(CC(=O)N2CCc3c(sc4c3C(c3ccccc3Cl)=NC(C)c3nnc(C)n3-4)C2)cc1)c1cccnc1 (centres undefined)	69	85	4.2	> 1	–	> 10	–
CCOC(=O)CCCC/C=C(/c1cccnc1)c1cccc(CN2CCc3c(sc4c3C(c3ccccc3Cl)=NC(C)c3nnc(C)n3-4)C2)c1 (centres undefined)	68	39	0.6	0.71	3.2	> 10	–
CCOC(=O)CCCC/C=C(\c1ccc(CN2CCc3c(sc4c3C(c3ccccc3Cl)=NC(C)c3nnc(C)n3-4)C2)cc1)c1cccnc1 (centres undefined)	72	32	0.55	1	5.2	1.6	–
CCOC(=O)CCCCO/N=C(\c1ccc(COCC(=O)N2CCc3c(sc4c3C(c3ccccc3Cl)=NC(C)c3nnc(C)n3-4)C2)cc1)c1cccnc1 (centres undefined)	58	60	4.2	> 1	–	> 10	–
CCOC(=O)CCCCO/N=C(/c1cccnc1)c1ccccc1C(=O)N1CCc2c(sc3c2C(c2ccccc2Cl)=NC(C)c2nnc(C)n2-3)C1 (centres undefined)	> 1000	200	2.4	> 1	–	> 10	–
CCCNC(=O)CCCCO/N=C(/c1cccnc1)c1cccc(CN2CCc3c(sc4c3C(c3ccccc3Cl)=NC(C)c3nnc(C)n3-4)C2)c1 (centres undefined)	540	71	0.54	> 1	–	> 10	–
CCOC(=O)CCCCO/N=C(/c1cccnc1)c1cccc(C(=O)N2CCc3c(sc4c3C(c3ccccc3Cl)=NC(C)c3nnc(C)n3-4)C2)c1 (centres undefined)	–	60	0.47	> 1	–	2.3	–
Cc1nnc2n1-c1sc3c(c1C(c1ccccc1Cl)=NC2C)CCN(Cc1cccc(/C(=N\OCCCCC(=O)O)c2cccnc2)c1)C3 (centres undefined)	24	980	0.47	1	10	> 10	–
O=C(O)/C=C/c1ccc(Cn2ccnc2)cc1	–	–	–	0.02	0.1	–	–
CCOC(=O)CCCCO/N=C(/c1cccnc1)c1cccc(CN2CCc3c(sc4c3C(c3ccccc3Cl)=NC(C)c3nnc(C)n3-4)C2)c1 (centres undefined)	59	47	0.2	0.1	> 10	> 10	–
Cc1nnc2n1-c1sc3c(c1C(c1ccccc1Cl)=NC2C)CCN(Cc1cccc(/C(=N\OCCCCC(=O)OCCN2CCOCC2)c2cccnc2)c1)C3 (centres undefined)	151	81	0.54	0.77	8.9	> 10	–
CCOC(=O)CCCCO/N=C(\c1ccc(CN2CCc3c(sc4c3C(c3ccccc3Cl)=NC(C)c3nnc(C)n3-4)C2)cc1)c1cccnc1 (centres undefined)	80	46	1.35	1	> 10	> 10	–
CCOC(=O)CCCCO/N=C(/c1cccnc1)c1cccc(CCCCN2CCc3c(sc4c3C(c3ccccc3Cl)=NC(C)c3nnc(C)n3-4)C2)c1 (centres undefined)	21	54	0.38	0.53	6.9	> 10	–
CCOC(=O)C1=C(c2ccc(-n3c(C)nc4cnccc43)cc2)NC(C)=C(C(=O)Nc2ccccn2)C1c1ccccc1Cl (centres undefined)	–	–	0.1	–	–	1.55	Not Active
Cc1nnc2n1-c1sc3c(c1C(c1ccccc1Cl)=NC2C)CCN(Cc1cccc(/C(=N\OCCCCC(=O)OCCCc2cccnc2)c2cccnc2)c1)C3 (centres undefined)	> 1000	65	0.54	> 1	–	> 10	–
CCOC(=O)CCCCO/N=C(/c1cccnc1)c1cccc(CN2CCc3c(sc4c3C(c3ccccc3Cl)=NCc3nnc(C)n3-4)C2)c1	65	200	0.8	0.1	> 10	> 10	–
